This is an account of results in ChEMBL document CHEMBL1134945, “Synthesis and structure-activity relationships of aminoalkylazetidines as ORL1 receptor ligands” (Bioorg Med Chem Lett, 2002).

Assay [1] has as its target Mu-type opioid receptor (Homo sapiens, UniProt P35372). The experiment in a line: Binding affinity at human opioid receptor mu 1 was determined by using [3H]diprenorphine radioligand in CHO cell membranes at a concentration of 0.12 nM. In a few lines: (§1)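 Ki from competition binding with [3H]diprenorphine on membranes of CHO cells expressing the respective human opioid receptor; means of 2–3 independent determinations.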

Assay [2] concerns the target T1, Nociceptin receptor (Homo sapiens, UniProt P41146). The experiment in a line: Binding affinity at human ORL1 receptor was determined by using [125I]nociceptin radioligand in Chinese hamster ovary (CHO) cell membranes at a concentration of 23 pM. In a few lines: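 Competition binding against [125I]Nociceptin on membranes of CHO cells expressing human ORL1; Ki derived; means of 2–3 independent determinations.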

The target of assay [3] is T2, Delta-type opioid receptor (Homo sapiens, UniProt P41143). The experiment in a line: Binding affinity at human opioid receptor delta 1 was determined by using [3H]diprenorphine radioligand in CHO cell membranes at a concentration of 0.8 nM. In a few lines: as §1
Assay [4] deals with Kappa-type opioid receptor (Homo sapiens, UniProt P41145). The experiment in a line: Binding affinity at human opioid receptor kappa 1 was determined by using [3H]diprenorphine radioligand in CHO cell membranes at a concentration of 0.31 nM. In a few lines: as §1
The target of assay [5] is T1, Nociceptin receptor. The experiment in a line: Concentration of compound that inhibits the binding of human ORL1 receptor in CHO cell membranes in the presence of [125I]nociceptin radioligand at a concentration of 10 uM.
The target in assay [6] is T1, Nociceptin receptor. The experiment in a line: Functional [35S]GTP-gamma-S, binding for human ORL1 receptor carried out in CHO cell membranes. To be noted: filed as agonist. It is filed as cell-based. In a few lines:
(§2)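 [35S]GTPγS binding on membranes of CHO cells expressing human ORL1, 1 h incubation before assay start. Agonist: raises [35S]GTPγS binding. Antagonist: no effect on basal binding but blocks the Nociceptin-induced rise.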
Background: Binding of GTPγS marks nucleotide exchange on a G protein.

Assay [7] deals with T1, Nociceptin receptor. The experiment in a line: Compound was evaluated for functional [35S]GTP-gamma-S, binding for human ORL1 receptor carried out in CHO cell membranes; Compound acts as Agonist. It is filed as cell-based. To be noted: filed as agonist. In a few lines: as §2
Assay [8] concerns the target T1, Nociceptin receptor. The experiment in a line: Compound was evaluated for functional [35S]GTP-gamma-S, binding for human ORL1 receptor carried out in CHO cell membranes; Compound acts as Antagonist. The assay is classed as cell-based. To be noted: filed as antagonist. In a few lines: as §2
Assay [9] deals with T2, Delta-type opioid receptor. The experiment in a line: Binding affinity at human Opioid receptor delta 1 was determined by using [3H]diprenorphine radioligand in CHO cell membranes at a concentration of 0.8 nM. In a few lines: as §1

pKi: −log10 of the molar value.

T2 sequence (P41143 whole entry): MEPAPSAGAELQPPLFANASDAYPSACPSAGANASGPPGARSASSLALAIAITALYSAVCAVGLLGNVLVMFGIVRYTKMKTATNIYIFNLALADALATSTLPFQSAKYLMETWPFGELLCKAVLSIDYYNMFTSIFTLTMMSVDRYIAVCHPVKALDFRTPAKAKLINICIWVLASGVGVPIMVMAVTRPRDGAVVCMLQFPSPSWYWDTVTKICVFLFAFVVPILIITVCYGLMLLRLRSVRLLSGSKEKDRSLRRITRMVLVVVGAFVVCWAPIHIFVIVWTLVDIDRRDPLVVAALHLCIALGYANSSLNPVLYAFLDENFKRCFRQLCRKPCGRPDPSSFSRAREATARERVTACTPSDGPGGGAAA
T1 sequence (P41146 whole entry): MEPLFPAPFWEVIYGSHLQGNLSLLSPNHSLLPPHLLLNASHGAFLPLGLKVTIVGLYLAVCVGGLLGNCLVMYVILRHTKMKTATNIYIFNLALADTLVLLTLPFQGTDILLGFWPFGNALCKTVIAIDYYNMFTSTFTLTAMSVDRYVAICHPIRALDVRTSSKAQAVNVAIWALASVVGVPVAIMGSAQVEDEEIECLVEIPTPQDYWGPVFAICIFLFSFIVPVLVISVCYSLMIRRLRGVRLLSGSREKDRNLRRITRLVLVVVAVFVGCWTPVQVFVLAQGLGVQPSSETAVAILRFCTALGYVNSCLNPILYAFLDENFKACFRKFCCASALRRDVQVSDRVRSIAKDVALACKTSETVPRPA
Sequence of Kappa-type opioid receptor (P41145 whole entry): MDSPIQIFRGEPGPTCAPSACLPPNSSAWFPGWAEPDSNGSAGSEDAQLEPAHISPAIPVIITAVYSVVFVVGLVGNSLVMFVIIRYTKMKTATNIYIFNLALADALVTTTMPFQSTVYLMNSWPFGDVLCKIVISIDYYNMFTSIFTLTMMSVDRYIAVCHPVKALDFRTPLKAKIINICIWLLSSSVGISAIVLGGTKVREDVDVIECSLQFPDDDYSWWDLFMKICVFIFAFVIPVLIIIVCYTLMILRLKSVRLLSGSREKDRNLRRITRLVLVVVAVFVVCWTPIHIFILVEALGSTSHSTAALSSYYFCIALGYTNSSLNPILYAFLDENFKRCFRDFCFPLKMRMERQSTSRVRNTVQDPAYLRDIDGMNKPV
Sequence of Mu-type opioid receptor (P35372 whole entry): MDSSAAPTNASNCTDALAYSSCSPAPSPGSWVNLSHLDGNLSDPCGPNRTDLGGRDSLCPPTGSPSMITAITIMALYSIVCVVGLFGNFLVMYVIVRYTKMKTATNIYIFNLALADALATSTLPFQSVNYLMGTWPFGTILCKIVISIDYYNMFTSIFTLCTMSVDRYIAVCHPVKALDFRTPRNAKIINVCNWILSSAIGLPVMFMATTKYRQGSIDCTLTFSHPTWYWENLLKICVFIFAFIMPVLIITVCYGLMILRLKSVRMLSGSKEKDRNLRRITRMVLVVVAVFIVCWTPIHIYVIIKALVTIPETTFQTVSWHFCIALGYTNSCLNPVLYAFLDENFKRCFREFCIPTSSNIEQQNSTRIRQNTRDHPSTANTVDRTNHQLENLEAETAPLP

A word on the pKi: it is the Ki on a negative log10 scale, so that one unit is a factor of ten. A lower pKi goes with a high Ki. On to `CCCCC(CCCC)N1CC[C@H]1[C@@H](N)c1cccc(Cl)c1`, for which the pKi in [1] was 5.01; in assay [2] it was 5.87; in [3] it was 4.50; in assay [4] it was 5.37.

As usually defined, the inhibition is the change of the read-out against control, counted positive when it falls. In the case of `COc1cccc([C@H](N)[C@@H]2CCN2C(c2ccccc2)c2ccccc2)c1`, the inhibition in assay [5] came to 45%.

For the molecule `N[C@@H](c1cccc(Cl)c1)[C@@H]1CCN1C(c1ccccc1)c1ccccc1`, the pKi in assay [1] is 5.78; in [2], 7.43; in assay [3], 5.08; in [4], 5.91.

As to `N[C@@H](c1ccc(Cl)cc1)[C@@H]1CCN1C(c1ccccc1)c1ccccc1`, the pKi was 6.23 in [1], 6.82 in assay [2], 5.84 in assay [3] and 6.22 in [4]. Moreover, in assay [6], the Activity entry is “Agonist”.

For `Cc1ccc(C(c2ccc(C)cc2)N2CC[C@H]2[C@H](N)c2cccc(Cl)c2)cc1`, the pKi is 6.10 in assay [1], 5.95 in assay [2], 5.30 in assay [3] and 5.73 in assay [4].

As for `N[C@H](c1cccc(Cl)c1)[C@@H]1CCN1C(c1cccc(F)c1)c1cccc(F)c1`, the pKi in [1] was 5.36; in assay [2], 7.19; in assay [3], 5.32; in [4] it was 5.45. In addition, the Activity entry in assay [6] was “Agonist”.

With `N[C@@H](c1cccc(C(F)(F)F)c1)[C@@H]1CCN1C(c1ccccc1)c1ccccc1` (stereo in doubt; (+\-)-1) [listing 1 of 2 here], in assay [6], the Activity entry is “Agonist”.

For the molecule `CCCC(c1ccccc1)N1CC[C@H]1[C@H](N)c1cccc(Cl)c1` (stereo not given in full), the negative-log Ki (pKi) in assay [1] is 5.22; in [2], 7.10; in assay [3], 4.78; in assay [4] it was 5.14. Further, the Activity result in assay [6] is “Agonist”.

Regarding `N[C@H](c1cccc(Cl)c1)[C@@H]1CCN1C(c1ccc(Cl)cc1)c1ccc(Cl)cc1`, the pKi is 5.46 in assay [1], 5.49 in assay [2], 5.30 in assay [3] and 5.49 in assay [4].

As for `CCCCC(c1ccccc1)N1CC[C@H]1[C@H](N)c1cccc(Cl)c1` (stereo not given in full), the pKi is 5.74 in assay [1], 7.52 in [2], 5.09 in assay [3] and 5.46 in assay [4]. Also, the Activity entry in [6] is “Agonist”.

On to `N[C@H](c1cccc(Cl)c1)[C@@H]1CCN1C(c1ccc(F)cc1)c1ccc(F)cc1`, for which the negative-log Ki (pKi) in assay [1] is 5.66; in [2] it was 6.16; in [3], 5.13; in assay [4], 5.65.

`CCCCCC(c1ccccc1)N1CC[C@H]1[C@@H](N)c1cccc(Cl)c1` (stereo not given in full): the negative logarithm of the Ki (pKi) in assay [1] is 5.67; in [2], 6.11; in assay [3], 5.12; in [4], 5.41.

Consider `CC(c1ccccc1)N1CC[C@H]1[C@@H](N)c1cccc(Cl)c1` (stereo not given in full), for which the pKi is 4.97 in assay [1], 5.97 in [2], 4.41 in assay [3] and 5.39 in [4].

As to `CCCCC(c1cccc(F)c1)N1CC[C@H]1[C@@H](N)c1cccc(Cl)c1` (stereo not given in full), the pKi in assay [1] is 5.33; in [2], 6.17; in assay [3], 4.91; in assay [4], 5.38.

For `N[C@@H](c1ccc(Oc2ccccc2)cc1)[C@@H]1CCN1C(c1ccccc1)c1ccccc1`, the pKi was 5.27 in assay [1], 5.14 in assay [2], 5.11 in assay [3] and 5.56 in [4].

In the case of `CCC(c1ccccc1)N1CC[C@H]1[C@@H](N)c1cccc(Cl)c1` (stereo not given in full), the pKi was 5.09 in assay [1], 6.24 in assay [2], 4.65 in assay [3] and 4.88 in assay [4].

Regarding `CCCCC(c1cccc(F)c1)N1CC[C@H]1[C@H](N)c1cccc(Cl)c1` (stereo not given in full), the pKi in assay [1] is 5.80; in assay [2], 7.59; in [3] it was 5.06; in [4], 5.67. Moreover, the Activity entry in assay [6] is “Agonist”.

With `COc1ccc([C@H](N)[C@@H]2CCN2C(c2ccccc2)c2ccccc2)cc1`, the pKi is 6.06 in [1], 6.70 in [2], 5.53 in assay [3] and 5.87 in [4].

Consider `CCCCC(c1ccccc1)N1CC[C@H]1[C@@H](N)c1cccc(Cl)c1` (stereo not given in full), for which the pKi in assay [1] is 5.65; in [2], 6.13; in assay [3] it was 5.05; in [4], 5.43.

As for `N[C@@H](c1cccc(F)c1)[C@@H]1CCN1C(c1ccccc1)c1ccccc1`, the pKi in assay [1] was 5.75; in assay [2], 6.72; in assay [3] it was 5.53; in assay [4], 6.00. The Activity entry in assay [6] is “Agonist”.

Consider `N[C@H](c1cccc(Cl)c1)[C@@H]1CCN1C(c1cccc(C(F)(F)F)c1)c1cccc(C(F)(F)F)c1`, for which the negative logarithm of the Ki (pKi) in assay [2] is 5.59.

In the case of `N[C@H](c1cccc(Cl)c1)[C@@H]1CCN1C(c1cccc(Cl)c1)c1cccc(Cl)c1`, the pKi in [1] was 5.15; in [2] it was 6.38; in assay [3] it was 5.57; in assay [4], 5.22. Besides, the Activity entry in [6] was “Agonist”.

Regarding `CCCCC(c1cc(F)cc(F)c1)N1CC[C@H]1[C@H](N)c1cccc(Cl)c1` (stereo not given in full), the pKi was 5.40 in assay [1], 7.31 in assay [2], 4.95 in assay [3] and 5.37 in [4]. The Activity result in assay [7] is “Agonist”.

Consider `CCCCCCC(c1ccccc1)N1CC[C@H]1[C@H](N)c1cccc(Cl)c1` (stereo not given in full), for which the pKi in [1] is 5.83; in [2], 6.73; in [4], 5.54; in assay [9] it was 5.41. Also, the Activity result in assay [8] was “Antagonist”.

Take `N[C@H](c1cccc(C(F)(F)F)c1)[C@H]1CCN1C(c1ccccc1)c1ccccc1`: the pKi in [1] was 6.29; in assay [2] it was 7.85; in [3], 5.48; in assay [4], 6.19. Moreover, in [6], the Activity entry is “Agonist”.

On to `CCC(c1ccccc1)N1CC[C@H]1[C@H](N)c1cccc(Cl)c1` (stereo not given in full), for which the pKi in [1] was 5.14; in [2] it was 7.03; in assay [3], 4.65; in assay [4] it was 5.11. The Activity result in assay [6] was “Agonist”.

`N[C@@H](c1cccc(C(F)(F)F)c1)[C@@H]1CCN1C(c1ccccc1)c1ccccc1` (stereo in doubt; (+)-1a) [listing 1 of 2 here]: the Activity result in assay [6] is “Agonist”.

On to `Cc1cccc([C@H](N)[C@@H]2CCN2C(c2ccccc2)c2ccccc2)c1`, for which the inhibition in assay [5] came out at 3%.

`CCCCCC(c1ccccc1)N1CC[C@H]1[C@H](N)c1cccc(Cl)c1` (stereo not given in full): the pKi was 5.71 in assay [1], 7.47 in assay [2], 5.22 in [3] and 5.52 in assay [4].

In the case of `Cc1ccc([C@H](N)[C@@H]2CCN2C(c2ccccc2)c2ccccc2)cc1`, the pKi was 6.31 in assay [1], 7.03 in assay [2], 5.73 in assay [3] and 6.18 in [4].

As for `N[C@H](c1cccc(Cl)c1)[C@@H]1CCN1C(c1ccc(Br)cc1)c1ccc(Br)cc1`, the pKi was 5.60 in assay [1], 5.60 in [2], 5.30 in [3] and 5.83 in [4].

For the molecule `N[C@@H](c1cc(F)cc(F)c1)[C@@H]1CCN1C(c1ccccc1)c1ccccc1`, the pKi in [1] is 5.37; in assay [2], 6.98; in assay [3], 5.02; in [4], 5.40. Also, the Activity result in assay [6] was “Agonist”.

For `N[C@@H](c1cccc(C(F)(F)F)c1)[C@@H]1CCN1C(c1ccccc1)c1ccccc1` (stereo in doubt; (+\-)-1) [listing 2 of 2 here], the pKi in assay [1] is 5.71; in assay [2], 7.51; in assay [3] it was 5.22; in [4], 5.79.

For `CCCCCCC(c1ccccc1)N1CC[C@H]1[C@@H](N)c1cccc(Cl)c1` (stereo not given in full), the pKi was 5.80 in [1], 5.99 in assay [2], 5.30 in [3] and 5.71 in assay [4].

As for `Cc1ccc([C@H](N)[C@@H]2CCN2C(c2ccccc2)c2ccccc2)cc1F`, the pKi in [1] is 6.82; in assay [2], 7.24; in assay [3], 6.20; in [4] it was 6.82. Further, the Activity result in [6] was “Agonist”.

As for `N[C@@H](c1cccc(C(F)(F)F)c1)[C@@H]1CCN1C(c1ccccc1)c1ccccc1` (stereo in doubt; (+)-1a) [listing 2 of 2 here], the pKi was 5.22 in [1], 6.63 in assay [2], 4.96 in assay [3] and 5.45 in [4].

On to `CCCCC(c1cc(F)cc(F)c1)N1CC[C@H]1[C@@H](N)c1cccc(Cl)c1` (stereo not given in full), for which the pKi was 5.26 in assay [1], 6.46 in [2], 5.03 in assay [3] and 5.19 in assay [4].

For the molecule `CCCC(c1ccccc1)N1CC[C@H]1[C@@H](N)c1cccc(Cl)c1` (stereo not given in full), the pKi is 5.38 in assay [1], 6.44 in assay [2], 5.00 in assay [3] and 5.53 in [4].
